Measured values: ChEMBL document CHEMBL1212853, “New chloro,fluorobenzylindole derivatives as integrase strand-transfer inhibitors (INSTIs) and their mode of action” (Bioorg Med Chem, 2010)
pEC50, pIC50: −log10 of the molar value.

What was measured:
[1] = target: T1, Human immunodeficiency virus type 1 integrase (Human immunodeficiency virus 1, UniProt Q7ZJM1)
[2] = target: T1, Human immunodeficiency virus type 1 integrase; remark: listed apart in the source
[3] = system: Human immunodeficiency virus 1; assay: Antiviral activity against HIV1 infected in human MT4 cells assessed as inhibition of virus-induced cytopathic effect; format: functional, organism-based; conditions: Human immunodeficiency virus 1, MT4
Outline: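 MT-4/MTT assay: MT-4 cells were infected with 100–300 CCID50 of an HIV-1 IIIB stock, titrated on MT-4 cells, in the presence of fivefold serial compound dilutions. Cell protection from virus-induced cytopathic effect was read spectrophotometrically as MTT reduction to formazan by viable cells. EC50 is the concentration giving 50% protection. Averages ± SD.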

[4] = Selectivity index, ratio of CC50 for human MT4 cells to EC50 for HIV1 cells; format: toxicity, cell-based; conditions: read-out: Selectivity Index
Outline: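 MT-4/MTT assay in human MT-4 lymphocytes. Cells were infected with 100–300 CCID50 of HIV-1 strain IIIB, titrated on MT-4 cells, in the presence of fivefold serial compound dilutions. Viability was read spectrophotometrically as MTT reduced to formazan. EC50 is 50% protection against virus-induced cytopathic effect; CC50 was determined in parallel. SI is calculated as CC50/EC50.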

MT4 = assay: Cytotoxicity against human MT4 cells by MTT assay; format: cell-based
Outline: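 Run in parallel with the antiviral MT-4/MTT assay, using fivefold serial compound dilutions. Viability was read spectrophotometrically as MTT reduction to formazan by mitochondrial dehydrogenase. CC50 is the concentration reducing MT-4 viability by 50%. Averages ± SD.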

T1 sequence (Q7ZJM1 whole entry): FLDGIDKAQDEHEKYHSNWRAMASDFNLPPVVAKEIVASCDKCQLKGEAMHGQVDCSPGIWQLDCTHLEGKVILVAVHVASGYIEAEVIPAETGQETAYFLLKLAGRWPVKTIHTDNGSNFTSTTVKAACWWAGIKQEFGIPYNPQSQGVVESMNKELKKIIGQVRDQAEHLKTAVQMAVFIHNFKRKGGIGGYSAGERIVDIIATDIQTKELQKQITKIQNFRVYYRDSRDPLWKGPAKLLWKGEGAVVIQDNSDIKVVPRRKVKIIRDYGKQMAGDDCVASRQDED

Row | SMILES | pIC50 [1] | pIC50 [2] | pEC50 [3] | selectivity ratio [4] | pEC50 (MT4)
1 | CCOC(=O)/C(O)=C/C(=O)c1cn(Cc2ccc(Cl)c(F)c2)c2cccc(OC)c12 | 5.30 | 4.69 | < 4.20 | < 1 | 4.20
2 | COc1cccc2c1c(C(=O)/C=C(\O)C(=O)O)cn2Cc1ccc(Cl)cc1F | 5.60 | 5.26 | < 4.65 | < 1 | 4.64
3 | CCOC(=O)/C(O)=C/C(=O)c1cn(Cc2cccc(Cl)c2F)c2cccc(OC)c12 | 5.86 | 6.13 | 5.64 | 20 | 4.33
4 | COc1cccc2c1c(C(=O)/C=C(\O)C(=O)O)cn2Cc1ccc(Cl)c(F)c1 | 5.48 | 5.34 | < 4.63 | < 1 | 4.63
5 | COc1cccc2c1c(C(=O)/C=C(\O)C(=O)O)cn2Cc1cc(Cl)ccc1F | 6.49 | 7.05 | 5.38 | 3 | 4.97
6 | Cc1nnc(C(=O)NC(C)(C)c2nc(C(=O)NCc3ccc(F)cc3)c(O)c(=O)n2C)o1 | – | – | – | – | < 4.74
7 | CCOC(=O)/C(O)=C/C(=O)c1cn(Cc2c(F)cccc2Cl)c2cccc(OC)c12 | 5.54 | 5.92 | 5.33 | 5 | 4.60
8 | COc1cccc2c1c(C(=O)/C=C(\O)C(=O)O)cn2Cc1c(F)cccc1Cl | 6.28 | 6.89 | 6.25 | 111 | 4.21
9 | COc1cccc2c1c(C(=O)/C=C(\O)C(=O)O)cn2Cc1cccc(Cl)c1F | 6.13 | 7.52 | 6.37 | 35 | 4.83
10 | COc1cc2c(cc1Cc1cccc(Cl)c1F)c(=O)c(C(=O)O)cn2[C@H](CO)C(C)C | – | – | – | – | 5.67
11 | CCOC(=O)/C(O)=C/C(=O)c1cn(Cc2cc(F)ccc2Cl)c2cccc(OC)c12 | 5.57 | 5.53 | 4.79 | 3 | 4.40
12 | COc1cccc2c1c(C(=O)/C=C(\O)C(=O)O)cn2Cc1cc(F)ccc1Cl | 6.38 | 6.57 | 5.48 | 8 | 4.58
13 | CCOC(=O)/C(O)=C/C(=O)c1cn(Cc2cccc(F)c2Cl)c2cccc(OC)c12 | 5.86 | 5.04 | 5.60 | 7 | 4.73
14 | CCOC(=O)/C(O)=C/C(=O)c1cn(Cc2cccc(Cl)c2)c2cccc(OC)c12 | 5.32 | 5.54 | 5.49 | 17 | 4.28
